Laboratory results as given in ChEMBL document CHEMBL5223087, “First-in-Class Cyclic Temporin L Analogue: Design, Synthesis, and Antimicrobial Assessment” (J Med Chem, 2021).
In brackets after ≈: the same amount, converted by molar mass. Activity calls are given as the source filed them. No cut-off for these calls is given here. Bridge positions count the residues as written; N and C are the ends. Square brackets hold non-standard residues; d marks the D form. Triazole bridges read from a SMILES are 1,4-linked. Peptide text beside a SMILES is read from it. dLys(N3) = [N-]=[N+]=NCCCC[C@@H](N)C(=O)O; Lys(N3) = [N-]=[N+]=NCCCC[C@H](N)C(=O)O; Pra = C#CC[C@H](N)C(=O)O

Columns and labels:
Staphylococcus aureus = assay: Antimicrobial activity against Staphylococcus aureus ATCC 25923 assessed as reduction in bacterial growth incubated for 16 to 18 hrs by microdilution susceptibility test; assay type: functional; conditions: time 16-18 hrs
Method in brief: (§1)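 Broth microdilution in Mueller–Hinton broth. Mid-log bacteria at 1 × 10⁶ CFU/mL final, peptide twofold serial dilutions 100 to 0.78 μM final. Incubated 16–18 h at 37 °C. MIC taken as the lowest concentration giving total (100%) growth inhibition.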

[1] = tested on: Staphylococcus epidermidis; assay: Antimicrobial activity against Staphylococcus epidermidis ATCC 12228 assessed as reduction in bacterial growth incubated for 16 to 18 hrs by microdilution susceptibility test; assay type: functional; conditions: time 16-18 hrs; method in brief: as §1
Escherichia coli = assay: Antimicrobial activity against Escherichia coli ATCC 25922 assessed as reduction in bacterial growth incubated for 16 to 18 hrs by microdilution susceptibility test; assay type: functional; conditions: time 16-18 hrs; method in brief: as §1
Pseudomonas aeruginosa = assay: Antimicrobial activity against Pseudomonas aeruginosa ATCC 27853 assessed as reduction in bacterial growth incubated for 16 to 18 hrs by microdilution susceptibility test; assay type: functional; conditions: time 16-18 hrs; method in brief: as §1
Acinetobacter baumannii = assay: Antimicrobial activity against Acinetobacter baumannii ATCC 19606 assessed as reduction in bacterial growth incubated for 16 to 18 hrs by microdilution susceptibility test; assay type: functional; conditions: time 16-18 hrs; method in brief: as §1
Priestia megaterium = assay: Antimicrobial activity against Bacillus megaterium Bm11 assessed as reduction in bacterial growth incubated for 16 to 18 hrs by microdilution susceptibility test; assay type: functional; conditions: time 16-18 hrs; method in brief: as §1
HaCaT [2] = assay: Cytotoxicity against human HaCaT cells assessed as reduction in cell viability at 25 uM measured after 2 hrs by MTT assay; assay type: toxicity, cell-based
Method in brief: (§2)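 HaCaT keratinocytes seeded at 4 × 10⁴/well in DMEM with 4 mM glutamine and 2% FBS, no antibiotics, overnight at 37 °C, 5% CO2. Medium replaced with peptide-containing DMEMg for 2 or 24 h. MTT 0.5 mg/mL in Hank's buffer 4 h, formazan dissolved in acidified isopropanol, A570. Viability as % of untreated cells; mean of three independent experiments ± SEM.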

HaCaT [3] = assay: Cytotoxicity against human HaCaT cells assessed as reduction in cell viability at 50 uM measured after 2 hrs by MTT assay; assay type: toxicity, cell-based; method in brief: as §2
HaCaT [4] = assay: Cytotoxicity against human HaCaT cells assessed as reduction in cell viability at 50 uM measured after 24 hrs by MTT assay; assay type: toxicity, cell-based; method in brief: as §2
[5] = Membrano-lytic effect in bacterial inner membrane mimic DOPG/CL (58:42) large unilamellar vesicles at 50 uM by varian cary eclipse fluorescence spectrometry analysis; assay type: cell membranes
[6] = Membrano-lytic effect in bacterial inner membrane mimic DOPE/DOPG/CL (63:23:12) large unilamellar vesicles at 5 to 50 uM by varian cary eclipse fluorescence spectrometry analysis; assay type: cell membranes; conditions: dose 5-50 µM
[7] = Membrano-lytic effect in bacterial inner membrane mimic DOPE/DOPG/CL (63:23:12) large unilamellar vesicles at 10 uM by varian cary eclipse fluorescence spectrometry analysis; assay type: cell membranes
[8] = Disaggregation property of compound in LPS at 20 uM after 1 hr by Tht fluorescence based assay; assay type: physicochemical
Method in brief: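 Peptide 20 μM incubated 1 h with LPS 1 mg/mL and ThT 25 μM. Aggregation read as ThT emission at 482 nm, excitation 450 nm. ThT alone and peptide alone served as controls.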

Compound	MIC (Staphylococcus aureus)	MIC [1]	MIC (Escherichia coli)	MIC (Pseudomonas aeruginosa)	MIC (Acinetobacter baumannii)	MIC (Priestia megaterium)	Activity (HaCaT [2])	Activity (HaCaT [3])	Activity (HaCaT [4])	Activity [5]	Activity [6]	Activity [7]	Activity [8]
CC[C@H](C)[C@H](NC(=O)[C@H](CCCNC(=N)N)NC(=O)CNC(=O)[C@H]1CCCCn2cc(nn2)C[C@H](NC(=O)[C@H](Cc2c[nH]c3ccccc23)NC(=O)[C@@H]2CCCN2C(=O)[C@@H](NC(=O)[C@@H](N)Cc2ccccc2)C(C)C)C(=O)N[C@@H](CO)C(=O)N[C@@H](CCCCN)C(=O)N[C@@H](Cc2ccccc2)C(=O)N1)C(=O)N[C@@H](CC(C)C)C(N)=O (H-FVPW[Pra]SKF[dLys(N3)]GRIL-NH2; triazole 5-9)	> 100 µM	> 100 µM	100 µM (≈ 160 µg/mL)	> 100 µM	100 µM (≈ 160 µg/mL)	–	–	–	–	–	–	–	–
CCC(C)[C@H](NC(=O)[C@H](CCCNC(=N)N)NC(=O)[C@]1(C)CCC/C=C/CCC[C@](C)(NC(=O)[C@H](Cc2ccccc2)NC(=O)[C@H](Cc2c[nH]c3ccccc23)NC(=O)[C@@H]2CCCN2C(=O)[C@@H](NC(=O)[C@@H](N)Cc2ccccc2)C(C)C)C(=O)N[C@@H](CCCCN)C(=O)N[C@@H](Cc2ccccc2)C(=O)N[C@H](CC(C)C)C(=O)N1)C(=O)N[C@@H](CC(C)C)C(N)=O (stereo partly drawn)	> 100 µM	> 100 µM	> 100 µM	> 100 µM	> 100 µM	100 µM (≈ 172 µg/mL)	–	–	–	–	–	–	–
CC[C@H](C)[C@@H]1NC(=O)[C@H](CCCNC(=N)N)NC(=O)CNC(=O)[C@@H](CC(C)C)NC(=O)[C@H](Cc2ccccc2)NC(=O)[C@H](CCCCN)NC(=O)[C@@H](NC(=O)[C@H](Cc2ccccc2)NC(=O)[C@H](Cc2c[nH]c3ccccc23)NC(=O)[C@@H]2CCCN2C(=O)[C@@H](NC(=O)[C@@H](N)Cc2ccccc2)C(C)C)Cc2cn(nn2)CCCC[C@@H](C(N)=O)NC1=O (H-FVPWF[Pra]KF[dL]GRI[Lys(N3)]-NH2; triazole 6-13)	> 100 µM	> 100 µM	> 100 µM	> 100 µM	> 100 µM	–	–	–	–	–	–	–	–
CC(C)C[C@H](NC(=O)[C@@H]1CCCCn2cc(nn2)C[C@H](NC(=O)[C@H](CCCCN)NC(=O)[C@H](CO)NC(=O)[C@H](Cc2ccccc2)NC(=O)[C@H](Cc2c[nH]c3ccccc23)NC(=O)[C@@H]2CCCN2C(=O)[C@@H](NC(=O)[C@@H](N)Cc2ccccc2)C(C)C)C(=O)N[C@H](CC(C)C)C(=O)NCC(=O)N[C@@H](CCCNC(=N)N)C(=O)N1)C(N)=O (H-FVPWFSK[Pra][dL]GR[Lys(N3)]L-NH2; triazole 8-12)	> 100 µM	> 100 µM	–	> 100 µM	–	–	–	–	–	–	–	–	–
CC(C)C[C@H](NC(=O)[C@@H]1CCC(=O)NCCCC[C@H](NC(=O)[C@H](CCCCN)NC(=O)[C@H](CO)NC(=O)[C@H](Cc2ccccc2)NC(=O)[C@H](Cc2c[nH]c3ccccc23)NC(=O)[C@@H]2CCCN2C(=O)[C@@H](NC(=O)[C@@H](N)Cc2ccccc2)C(C)C)C(=O)N[C@H](CC(C)C)C(=O)NCC(=O)N[C@@H](CCCNC(=N)N)C(=O)N1)C(N)=O (H-FVPWFSKK[dL]GREL-NH2; lactam 8-12)	> 100 µM	> 100 µM	> 100 µM	> 100 µM	> 100 µM	–	–	–	–	–	–	–	–
CC[C@H](C)[C@H](NC(=O)[C@H](CCCNC(=N)N)NC(=O)[C@@H]1CSSC[C@H](NC(=O)[C@H](Cc2ccccc2)NC(=O)[C@H](Cc2c[nH]c3ccccc23)NC(=O)[C@@H]2CCCN2C(=O)[C@@H](NC(=O)[C@@H](N)Cc2ccccc2)C(C)C)C(=O)N[C@@H](CCCCN)C(=O)N[C@@H](Cc2ccccc2)C(=O)N[C@H](CC(C)C)C(=O)N1)C(=O)N[C@@H](CC(C)C)C(N)=O (H-FVPWFCKF[dL]CRIL-NH2; disulfide 6-10)	100 µM (≈ 167 µg/mL)	–	–	> 100 µM	–	–	–	–	–	–	–	–	–
CC[C@H](C)[C@@H]1NC(=O)[C@H](CCCNC(=N)N)NC(=O)CNC(=O)[C@H](NC(=O)[C@H](Cc2ccccc2)NC(=O)[C@H](CCCCN)NC(=O)[C@H](CO)NC(=O)[C@H](Cc2ccccc2)NC(=O)[C@H](Cc2c[nH]c3ccccc23)NC(=O)[C@@H]2CCCN2C(=O)[C@@H](NC(=O)[C@@H](N)Cc2ccccc2)C(C)C)CCCCNC(=O)CC[C@@H](C(N)=O)NC1=O	> 100 µM	> 100 µM	> 100 µM	> 100 µM	> 100 µM	–	–	–	–	–	–	–	–
CC[C@H](C)[C@H](NC(=O)[C@H](CCCNC(=N)N)NC(=O)CNC(=O)[C@@H](CC(C)C)NC(=O)[C@@H]1CCCCn2cc(nn2)C[C@H](NC(=O)[C@@H]2CCCN2C(=O)[C@@H](NC(=O)[C@@H](N)Cc2ccccc2)C(C)C)C(=O)N[C@@H](Cc2ccccc2)C(=O)N[C@@H](CO)C(=O)N[C@@H](CCCCN)C(=O)N1)C(=O)N[C@@H](CC(C)C)C(N)=O (H-FVP[Pra]FSK[Lys(N3)][dL]GRIL-NH2; triazole 4-8)	> 100 µM	> 100 µM	> 100 µM	> 100 µM	> 100 µM	–	–	–	–	–	–	–	–
CC[C@H](C)[C@H](NC(=O)[C@H](CCCNC(=N)N)NC(=O)CNC(=O)[C@H]1CCC(=O)NCCCC[C@H](NC(=O)[C@H](Cc2c[nH]c3ccccc23)NC(=O)[C@@H]2CCCN2C(=O)[C@@H](NC(=O)[C@@H](N)Cc2ccccc2)C(C)C)C(=O)N[C@@H](CO)C(=O)N[C@@H](CCCCN)C(=O)N[C@@H](Cc2ccccc2)C(=O)N1)C(=O)N[C@@H](CC(C)C)C(N)=O (H-FVPWKSKF[dE]GRIL-NH2; lactam 5-9)	> 100 µM	> 100 µM	> 100 µM	> 100 µM	> 100 µM	100 µM (≈ 159 µg/mL)	–	–	–	–	–	–	–
CC[C@H](C)[C@H](NC(=O)[C@H](CCCNC(=N)N)NC(=O)CNC(=O)[C@@H](CC(C)C)NC(=O)[C@@H]1CCC(=O)NCCCC[C@H](NC(=O)[C@@H]2CCCN2C(=O)[C@@H](NC(=O)[C@@H](N)Cc2ccccc2)C(C)C)C(=O)N[C@@H](Cc2ccccc2)C(=O)N[C@@H](CO)C(=O)N[C@@H](CCCCN)C(=O)N1)C(=O)N[C@@H](CC(C)C)C(N)=O (H-FVPKFSKE[dL]GRIL-NH2; lactam 4-8)	> 100 µM	> 100 µM	> 100 µM	> 100 µM	> 100 µM	> 100 µM	–	–	–	–	–	–	–
CC(C)C[C@H](NC(=O)[C@@H]1CCC(=O)NCCCC[C@H](NC(=O)[C@H](Cc2c[nH]c3ccccc23)NC(=O)[C@@H]2CCCN2C(=O)[C@@H](NC(=O)[C@@H](N)Cc2ccccc2)C(C)C)C(=O)N[C@@H](CO)C(=O)N[C@@H](CCCCN)C(=O)N[C@@H](Cc2ccccc2)C(=O)N[C@H](CC(C)C)C(=O)NCC(=O)N[C@@H](CCCNC(=N)N)C(=O)N1)C(N)=O (H-FVPWKSKF[dL]GREL-NH2; lactam 5-12)	> 100 µM	> 100 µM	> 100 µM	> 100 µM	> 100 µM	100 µM (≈ 159 µg/mL)	–	–	–	–	–	–	–
CC[C@H](C)[C@@H]1NC(=O)[C@H](CCCNC(=N)N)NC(=O)CNC(=O)[C@@H](CC(C)C)NC(=O)[C@H](Cc2ccccc2)NC(=O)[C@H](CCCCN)NC(=O)[C@@H](NC(=O)[C@H](Cc2ccccc2)NC(=O)[C@H](Cc2c[nH]c3ccccc23)NC(=O)[C@@H]2CCCN2C(=O)[C@@H](NC(=O)[C@@H](N)Cc2ccccc2)C(C)C)CCCCNC(=O)CC[C@@H](C(N)=O)NC1=O (H-FVPWFKKF[dL]GRIE-NH2; lactam 6-13)	> 100 µM	> 100 µM	> 100 µM	> 100 µM	> 100 µM	–	–	–	–	–	–	–	–
CC[C@H](C)[C@H](NC(=O)[C@H](CCCNC(=N)N)NC(=O)[C@@H]1CCCCNC(=O)CC[C@H](NC(=O)[C@H](Cc2ccccc2)NC(=O)[C@H](Cc2c[nH]c3ccccc23)NC(=O)[C@@H]2CCCN2C(=O)[C@@H](NC(=O)[C@@H](N)Cc2ccccc2)C(C)C)C(=O)N[C@@H](CCCCN)C(=O)N[C@@H](Cc2ccccc2)C(=O)N[C@H](CC(C)C)C(=O)N1)C(=O)N[C@@H](CC(C)C)C(N)=O (H-FVPWFEKF[dL]KRIL-NH2; lactam 6-10)	–	–	25 µM (≈ 42.6 µg/mL)	> 100 µM	–	–	60%	< 40%	< 20%	–	–	–	–
CC[C@H](C)[C@H](NC(=O)[C@H](CCCNC(=N)N)NC(=O)[C@@H]1CCCCn2cc(nn2)C[C@H](NC(=O)[C@H](Cc2ccccc2)NC(=O)[C@H](Cc2c[nH]c3ccccc23)NC(=O)[C@@H]2CCCN2C(=O)[C@@H](NC(=O)[C@@H](N)Cc2ccccc2)C(C)C)C(=O)N[C@@H](CCCCN)C(=O)N[C@@H](Cc2ccccc2)C(=O)N[C@@H](CC(C)C)C(=O)N1)C(=O)N[C@@H](CC(C)C)C(N)=O	–	–	> 100 µM	> 100 µM	–	–	60%	< 40%	< 20%	Active	Active	Active	Active
